Source: ChEMBL document CHEMBL4673261, “Saturated Hydroxy Fatty Acids Exhibit a Cell Growth Inhibitory Activity and Suppress the Cytokine-Induced β-Cell Apoptosis” (J Med Chem, 2020)
Each block holds one compound with its values, some of them ahead of it. Active and inactive are the calls of the source. The calls are words filed in the database; no cut-off is given here.

Tests used:
SF-268 [1] = assay: Antiproliferative activity against human SF-268 cells assessed as reduction in cell growth at 10 to 100 uM after 72 hrs by MTT assay; type: functional, cell-based; details: dose 10-100 µM
Method in brief: (§1)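 Cells were switched after 24 h to medium containing compound, diluted from a 10 mM DMSO stock to a final 0.5% DMSO, with vehicle controls. Exposure was 72 h, then MTT (0.25 mg/mL final) for 3 h. Formazan was dissolved in DMSO and read at 570 nm minus 690 nm background. Triplicate wells were normalised to DMSO as 100%. IC50 came from dose-response curves over at least six experiments.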

A549 [2] = assay: Antiproliferative activity against human A549 cells assessed as reduction in cell growth at 10 to 100 uM after 72 hrs by MTT assay; type: functional, cell-based; details: dose 10-100 µM; method in brief: as §1
Caco-2 [3] = assay: Antiproliferative activity against human Caco2 cells assessed as reduction in cell growth at 10 to 100 uM after 72 hrs by MTT assay; type: functional, cell-based; details: dose 10-100 µM; method in brief: as §1
A549 [4] = assay: Antiproliferative activity against human A549 cells assessed as reduction in cell growth after 72 hrs by MTT assay; type: functional, cell-based; details: A549, 72 h; method in brief: as §1
U-87 MG = assay: Antiproliferative activity against human U-87 MG cells assessed as reduction in cell growth after 72 hrs by MTT assay; type: functional, cell-based; details: U-87MG ATCC; method in brief: as §1
Caco-2 [5] = assay: Antiproliferative activity against human Caco2 cells assessed as reduction in cell growth after 72 hrs by MTT assay; type: functional, cell-based; details: Caco-2, 72 h; method in brief: as §1
A549 [6] = assay: Cell cycle arrest in human A549 cells assessed as reduction in histone H3 phosphorylation at 50 uM measured after 72 hrs by DAPI and immunostaining based assay; type: functional
Method in brief: (§2)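 A549 cells (DMEM, 4.5 g/L glucose, 10% heat-inactivated FBS) were grown on poly-L-lysine-coated coverslips and exposed to 50 μM or DMSO vehicle for 72 h. They were fixed in 4% PFA and blocked with 5% FBS/0.1% Triton X-100. Staining was rabbit anti-phospho-histone H3 or anti-cleaved caspase-3 overnight at 4 °C, then Alexa488 secondary and DAPI. Read-out was % positive nuclei over DAPI, n = 8 fields.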

[7] = (§3) Protection against IL1beta/IFNgamma-induced cell death in […] cells assessed as reduction in cell death at 1 uM preincubated for 1 hr followed by IL1beta/IFNgamma addition and measured after 16 hrs by TUNEL assay relative to control; type: functional; parameters: scale not given: the % may be the effect or the level left; details: time 17 hrs
Method in brief: (§4)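 INS-1 insulinoma cells grown in RPMI (10% fetal calf serum, 2 mM glutamine, 10 mM HEPES, 1 mM pyruvate) at 37 °C, 5% CO2 to ~70% confluency. Pretreated 1 h with the hydroxy fatty acid in DMSO (final 0.10%), then IL-1β 20 ng/mL + IFNγ 200 ng/mL for 16 h. Cells were cytospun, PFA-fixed and permeabilised, then TUNEL/DAPI stained. Apoptotic cells counted as % of total, ≥3 fields per slide, 3–5 independent experiments.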

A549 [8] = assay: Induction of apoptosis in human A549 cells assessed as increase in activated caspase-3 at 50 uM measured after 72 hrs by DAPI and immunostaining based assay; type: functional, cell-based; method in brief: as §2
[9] = (§5) Protection against IL1beta/IFNgamma-induced cell death in […] cells assessed as reduction in cell death at 10 uM preincubated for 1 hr followed by IL1beta/IFNgamma addition and measured after 16 hrs by TUNEL assay relative to control; type: functional; parameters: scale not given: the % may be the effect or the level left; details: time 17 hrs; method in brief: as §4
[10] = Toxicity in […] assessed as induction of apoptotic cell death at 1 to 10 uM measured after 1 hr by TUNEL assay; type: cell-based; details: ins1, 10 µM; dose 1-10 µM
Method in brief: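 INS-1 cells (RPMI, 10% FCS, 10 mM HEPES, 1 mM pyruvate, 37 °C, 5% CO2) were grown to ~70% confluency. They were pretreated 1 h with 1 or 10 μM (final DMSO 0.10%), then given vehicle or IL-1β 20 ng/mL + IFNγ 200 ng/mL for 16 h. Cells were cytospun, PFA-fixed, permeabilised, TUNEL-stained and DAPI-counterstained. Result was % TUNEL-positive nuclei from ≥3 fields per slide, 3–5 independent experiments, mean ± SEM.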

INS1 [11] = assay: as §5; type: functional; details: Rattus norvegicus, time 17.0 hrs; method in brief: as §4
INS1 [12] = assay: as §3; type: functional; details: Rattus norvegicus, time 17.0 hrs; method in brief: as §4
SF-268 [13] = assay: Antiproliferative activity against human SF-268 cells assessed as reduction in cell growth after 72 hrs by MTT assay; type: functional, cell-based; details: SF-268, 72 h; method in brief: as §1
[14] = target: Signal transducer and activator of transcription 3 (Homo sapiens) (UniProt P40763); assay: Down regulation of STAT3 phosphorylation in human A549 cells at 50 uM by Western blot analysis; type: cell-based
Signal transducer and activator of transcription 3 (Homo sapiens), sequence (P40763 whole entry): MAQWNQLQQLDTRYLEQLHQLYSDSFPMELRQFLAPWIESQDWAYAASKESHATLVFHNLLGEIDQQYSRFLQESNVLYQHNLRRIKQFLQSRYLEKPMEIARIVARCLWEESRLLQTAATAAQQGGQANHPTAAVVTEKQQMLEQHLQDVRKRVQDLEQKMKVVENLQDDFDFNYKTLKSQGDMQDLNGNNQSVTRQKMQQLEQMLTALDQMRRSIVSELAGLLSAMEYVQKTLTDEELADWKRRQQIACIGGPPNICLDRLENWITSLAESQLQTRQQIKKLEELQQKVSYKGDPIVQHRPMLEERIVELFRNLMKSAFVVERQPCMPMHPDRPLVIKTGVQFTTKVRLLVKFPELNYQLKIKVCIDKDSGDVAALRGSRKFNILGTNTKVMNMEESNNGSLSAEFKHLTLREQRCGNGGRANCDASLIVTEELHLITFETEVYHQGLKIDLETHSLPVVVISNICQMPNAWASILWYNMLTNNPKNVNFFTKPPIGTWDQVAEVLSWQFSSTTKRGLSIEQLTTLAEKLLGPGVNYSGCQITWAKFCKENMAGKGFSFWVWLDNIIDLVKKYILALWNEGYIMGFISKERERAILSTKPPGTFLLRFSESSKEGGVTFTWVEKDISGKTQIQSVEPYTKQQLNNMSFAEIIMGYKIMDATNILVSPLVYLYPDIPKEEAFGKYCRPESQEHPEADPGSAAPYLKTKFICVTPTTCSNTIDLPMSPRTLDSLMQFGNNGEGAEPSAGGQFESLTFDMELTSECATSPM
Method in brief: (§6)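 Treated and untreated A549 cells were lysed in RIPA and spun at 17,000g for 15 min at 4 °C. 35 μg protein was run on SDS-PAGE and transferred to nitrocellulose, then blocked with 5% BSA in TBS-0.1% Tween 20. Probes were anti-phospho-STAT3 (1:1000), anti-STAT3 (1:1000) and anti-β-actin (1:20,000) overnight at 4 °C, then secondary for 1.30 h. Relative protein expression was quantified.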

A549 [15] = assay: Reduction in STAT3 mRNA level in human A549 cells at 50 uM by RT-qPCR analysis; type: functional, cell-based
Method in brief: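 STAT3 mRNA in DMSO- versus compound-treated A549 cells was measured by quantitative real-time RT-PCR, normalised to β-actin mRNA.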

A549 [16] = assay: Reduction in total STAT3 expression in human A549 cells at 50 uM by Western blot analysis; type: functional, cell-based; method in brief: as §6

Compound: CCCCCCCCCCCCCCCCCC(=O)O
- Activity (SF-268 [1]): inactive
- Activity (A549 [2]): inactive
- Activity (Caco-2 [3]): inactive

- IC50 (A549 [4]): 49 µM
- IC50 (Caco-2 [5]): 42 µM
Compound: CCCCCCCCC[C@@H](O)CCCCCC(=O)O
- Activity (U-87 MG): inactive

Compound: CCCCCCCCC[C@@H](O)CCCCCCCC(=O)O
- Activity (A549 [6]): Active
- Activity [7]: 40%
- Activity (A549 [8]): inactive
- Activity [9]: 73%
- Activity [10]: Non-Toxic

Compound: CCCCCCCCCCCCCCCC(=O)OC(CCCCCCCCC)CCCCCCCC(=O)O (centres undefined)
- Activity (SF-268 [1]): inactive
- Activity (A549 [2]): inactive
- Activity (Caco-2 [3]): inactive

Compound: CCCCCCCCCCCCCCCC(=O)O
- Activity (SF-268 [1]): inactive
- Activity (A549 [2]): inactive
- Activity (Caco-2 [3]): inactive

Compound: CCCCCCCCCCCCCCCC(=O)OC(CCCCCCCCCCC)CCCCCC(=O)O (centres undefined)
- Activity (SF-268 [1]): inactive
- Activity (A549 [2]): inactive
- Activity (Caco-2 [3]): inactive
- Activity (INS1 [11]): inactive

Compound: CCCCCCCCC[C@H](O)CCCCCCCC(=O)O
- Activity [7]: 40%
- Activity [9]: 68%
- Activity [10]: Non-Toxic

- IC50 (A549 [4]): 55 µM
- IC50 (Caco-2 [5]): 50 µM
Compound: CCCCCCCCC[C@H](O)CCCCCC(=O)O
- Activity (U-87 MG): inactive

Compound: CCCCCCCC/C=C\CCCCCCCC(=O)OC(CCCCCCCCC)CCCCCCCC(=O)O (centres undefined)
- Activity (SF-268 [1]): inactive
- Activity (A549 [2]): inactive
- Activity (Caco-2 [3]): inactive

Compound: CCCCCCCCCCC[C@@H](O)CCCCCC(=O)O
- Activity (A549 [6]): Active
- IC50 (A549 [4]): 38 µM
- Activity (INS1 [12]): inactive
- Activity (U-87 MG): inactive
- IC50 (SF-268 [13]): 27 µM
- IC50 (Caco-2 [5]): 37 µM
- Activity (A549 [8]): inactive
- Activity [14]: Active
- Activity (A549 [15]): Active
- Activity (A549 [16]): Active
- Activity [9]: 95%
- Activity [10]: Non-Toxic

Compound: CCCCCCCCCCC[C@H](O)CCCCCC(=O)O
- IC50 (A549 [4]): 50 µM
- Activity (INS1 [12]): inactive
- Activity (U-87 MG): inactive
- IC50 (SF-268 [13]): 47 µM
- IC50 (Caco-2 [5]): 50 µM
- Activity (INS1 [11]): inactive
- Activity [10]: Non-Toxic
